Sampled rows, rich in hits. Any-hit rate of the full collection: about 1.7%.
EBNA-1 inhibitor = blocks EBNA-1 binding to DNA. EBNA-1 DNA binding, fluorescence polarization. inhibition, % at 14.8 µM. 300,000 compounds, 0.34% hits; in the data active means inhibition above about 28%
PREPL inh = inhibitors of human prolyl oligopeptidase-like enzyme PREPL. inhibition, % at 5.96 µM. AID 2751. recombinant PREPL, fluorescence polarization activity-based probe. Q4J6C6. 320,000 compounds, 0.68% hits; in the data active means inhibition above about 43%;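 further: 0% = enzyme with DMSO and 100% = wells lacking enzyme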
Apaf1 inhib = inhibitors of human Apaf-1 apoptosome; inhibition, % at 20 µM; O14727; reconstituted apoptosome caspase-3 activity, DEVD-Rh110 fluorescence; 330,000 compounds, 0.71% hits; active means inhibition of at least 40% at 20 µM;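 further: plate controls were DMSO wells for no effect and DEVD-CHO caspase inhibitor wells for full effect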
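Material: reconstituted apoptosome with Apaf-1, cytochrome c, caspase-9, procaspase-3, dATP. Technique: Rh110 fluorescence intensity. Buffer or medium: pH 7.5 Hepes buffer with CHAPS, BSA, DTT. Times: 30 min plus 50 min, RT.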
ZTA DNA inh = blocks Epstein-Barr virus ZTA, an EBNA-1 counter-screen; P03206; ZTA-DNA binding, fluorescence polarization; inhibition, % at 11 µM; 320,000 compounds, 0.15% hits; in the data active means inhibition above about 33%
Target sequence (P03206 whole entry, looked up): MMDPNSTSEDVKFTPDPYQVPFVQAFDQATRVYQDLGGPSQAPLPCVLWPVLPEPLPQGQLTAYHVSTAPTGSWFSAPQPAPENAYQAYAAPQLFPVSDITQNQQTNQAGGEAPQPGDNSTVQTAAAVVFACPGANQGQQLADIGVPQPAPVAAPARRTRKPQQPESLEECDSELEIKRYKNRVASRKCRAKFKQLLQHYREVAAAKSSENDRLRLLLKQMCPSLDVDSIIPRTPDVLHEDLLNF
UBC13 polyUb = human UBC13 polyubiquitination inhibition. UBC13 polyubiquitin chain formation, TR-FRET. P61088. 330,000 compounds, 0.47% hits. inhibition, % at 20 µM; in the data active means inhibition above about 45%, passing the limit was not always enough
Target sequence (P61088 whole entry, looked up): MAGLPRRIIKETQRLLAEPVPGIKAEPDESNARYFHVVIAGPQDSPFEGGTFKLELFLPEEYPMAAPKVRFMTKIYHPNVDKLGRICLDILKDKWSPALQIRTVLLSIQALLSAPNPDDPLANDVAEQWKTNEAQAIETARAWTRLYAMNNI
Apaf-1 inh conf2 = confirmation of Apaf-1 inhibitors. 1,800 compounds, 25% hits. shares compounds with Apaf1 inhib. reconstituted apoptosome, caspase-3 DEVD-Rh110 fluorescence. inhibition, % at 20 µM. AID 504614;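 active means mean inhibition of at least 40% at 20 µM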;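 further: plate controls were DMSO wells for no effect and DEVD-CHO caspase inhibitor control wells for full effect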
Rh110 quench = interferes with Rh110 fluorescence, flagging false Apaf-1 inhibitors | activation (fluorescence interference), % at 20 µM | Rh110 fluorescence interference, quenched caspase reaction | AID 504615 | 1,800 tested, under 10 active | shares compounds with Apaf1 inhib;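 active means signal rise of 40% or more at 20 µM, treated as a fluorescence artifact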
Fluor interf inh = shows fluorescence interference in the Apaf-1 inhibitor assay format; shares compounds with Apaf1 inhib; fluorescence interference counterscreen, Apaf-1 assay format; IC50, µM; 460 tested, under 10 active; call rule not given here
Active calls of the source: *; . = not tested or not shown; + = active, no number.

SMILES | EBNA-1 inhibitor | PREPL inh | Apaf1 inhib | ZTA DNA inh | UBC13 polyUb | Apaf-1 inh conf2 | Rh110 quench | others
CC(=O)n1nc(-c2ccccc2)nc1NCc1ccc(F)cc1 | 3 | -9 | 6 | 6 | 5 | . | .
O=[N+]([O-])c1c(Nc2ccccn2)cc(Cl)c2nonc12 | 2 | 28 | 91* | 3 | -146 | 28 | -2
COc1cc(/C=C2/C(=O)N(c3cccc(Br)c3)N=C2C)cc(OC)c1O | 5 | 0 | 82* | -2 | -90 | 18 | -1
O=C(CSc1ccc(Cl)cc1)Nc1nnc(-c2cccc([N+](=O)[O-])c2)s1 | -5 | 25 | 6 | -3 | -12 | . | .
COc1cc(NC(=O)c2ccc(F)cc2)c(OC)cc1NC(=O)CN1CCOCC1 | -4 | 14 | -3 | -6 | -6 | . | .
CCn1c(=O)cc(SCC(=O)NCCCN2CCC(C)CC2)c2ccccc21 | 4 | 22 | 6 | -11 | 22 | . | .
Cc1ccc(C(=O)N/C(=C\c2ccc(-c3ccccc3[N+](=O)[O-])o2)C(=O)NCCCN(C)C)cc1 | 4 | 30 | 56* | -7 | -14 | 46* | -4 | Fluor interf inh=>100
O=C1CCN(Cc2ccccc2)C=C1c1ccc(Cl)cc1 | . | 7 | 47* | . | 13 | 5 | 4
CC1CN(S(=O)(=O)c2cccc(C(=O)N(CCc3ccccc3)Cc3ccccc3)c2)CC(C)O1 (stereo not given) | 3 | 35 | 45* | 12 | -1 | 20 | 9
CCC(=O)Nc1c(C#N)c2nc3ccccc3nc2n1C1CCCCC1 | -4 | 5 | -9 | -13 | 16 | . | .
Cc1ccc(S(=O)(=O)NCCNc2ccc([N+](=O)[O-])cc2)cc1 | -9 | -24 | 11 | 1 | -6 | . | .
Cc1ccccc1-n1ncc2c1CC(C)(C)CC2NC(=O)CSc1ccncc1 (stereo not given) | -4 | 2 | 12 | -13 | 7 | . | .
COC(=O)c1cc(C(=O)Nc2nnc(CC(C)C)s2)cc([N+](=O)[O-])c1 | -3 | 5 | -5 | -5 | -8 | . | .
COc1ccc(CN(C)C(=O)c2cc(S(=O)(=O)NCc3ccccc3)ccc2C)c(OC)c1 | . | 10 | 61* | -2 | 33 | 40* | 11 | Fluor interf inh=>100
O=C(NCCCN1CCOCC1)c1ccc(Cl)c([N+](=O)[O-])c1 | 0 | -2 | -23 | 5 | -2 | . | .
O=C1CCCC2=C1C1(O)C(=O)c3ccccc3C1(O)O2 (stereo not given) | -9 | -5 | 92* | -18 | -26 | 72* | -1 | Fluor interf inh=>100
CCOC(=O)N1CCC(NC(=O)CCCN2C(=O)CSc3ncccc32)CC1 | 1 | -8 | 2 | 7 | 4 | . | .
COc1ccc(/C=C2/C(=O)N(c3ccccc3)N=C2C)cc1OC | . | . | 96* | . | -34 | 13 | 6
CC(C)c1ccc(/C=N/Nc2cc(N3CCOCC3)nc(N3CCOCC3)n2)cc1 | -7 | 21 | 62* | 2 | -8 | 46* | 11 | Fluor interf inh=>100
Cc1cc(NC(=O)CSCC(=O)Nc2ccc(C)c(C)c2)no1 | . | 14 | 54* | 16 | -2 | 4 | -4
COc1cc(C2CC(=O)Oc3c(C(CCN4CCOCC4)c4ccc(N(C)C)cc4)c(OC)cc(OC)c32)cc(OC)c1OC (stereo not given) | -6 | 38 | 9 | -3 | 15 | . | .
CC(=O)Nc1c2c(nn1-c1ccc(C)cc1)CSC2 | 0 | 4 | -7 | 5 | 3 | . | .
CC1(CCc2ccc3c(c2)OCO3)NCCc2c1[nH]c1ccccc21 (stereo not given) | -3 | 2 | 0 | -3 | 11 | . | .
COc1cccc2c(=O)c3cccc(N)c3[nH]c12 | -2 | 22 | 70* | -12 | -32 | 2 | -4
CC1CCN(Cc2c(C(=O)N/N=C/c3ccccc3O)nnn2-c2nonc2N)CC1 | -9 | 3 | 4 | 11 | -8 | . | .
SMILES | EBNA-1 inhibitor | PREPL inh | Apaf1 inhib | ZTA DNA inh | UBC13 polyUb | Apaf-1 inh conf2 | Rh110 quench | others
Cc1ccc(C(=O)N/C(=C\c2ccc(-c3ccccc3[N+](=O)[O-])o2)C(=O)NCCN(C)C)cc1 | -6 | 16 | 53* | -7 | -16 | 33 | 2
O=c1[nH]c(Nc2ccc(F)cc2)cc2ccccc12 | 4 | 31 | 95* | 14 | -18 | 91* | 8 | Fluor interf inh=>100
CCN(CC(=O)Nc1ccccc1OC)C(=O)c1ccccc1Sc1ccccc1C#N | . | -4 | 58* | -8 | 44 | 42* | 9 | Fluor interf inh=>100
COc1ccc(C2=NN(c3ccccc3)C(=O)/C2=C\c2ccc(O)c(OC)c2)cc1 | 7 | -3 | 90* | 11 | -144 | 17 | 4
O=C(NNC(=O)c1cccs1)c1ccc(Cl)c(S(=O)(=O)N2CCCC2)c1 | . | 11 | -6 | . | -10 | . | .
CC1CCCC(NC(=O)COC(=O)c2ccc([N+](=O)[O-])s2)C1C (stereo not given) | . | 2 | 41* | . | -8 | 31 | 5
Cc1ccc(Oc2nc(CN3CCOCC3)nc3sc4c(c23)CCC(C)C4)cc1 (stereo not given) | 3 | 4 | 41* | -22 | 10 | 21 | 14
COc1cc(COCC(O)CN2CCCCC2C)cc(OC)c1OC (stereo not given) | -1 | 3 | 2 | 1 | 2 | . | .
O=C1NC2=C(CCc3ccccc32)C(c2ccccc2)N1 (stereo not given) | 4 | 6 | 91* | -10 | -21 | 13 | 0
COC(=O)C1(CCSC)NC(c2ccccc2F)C2C(=O)N(c3ccc4c(c3)OCCO4)C(=O)C21 (stereo not given) | -8 | -23 | -1 | -29 | -12 | . | .
Nc1ccc(N(CCO)CCO)cc1 | 193* | 16 | 84* | + | -42 | 46* | 3 | Fluor interf inh=>100
Cc1cc2cc(CNC(=O)Nc3cccc(Cl)c3)ccc2n1C | 8 | 14 | 49* | 1 | -5 | 12 | 2
Cc1ccc(S(=O)(=O)N/N=C2\C(=O)C3(C)CCC2C3(C)C)cc1 (stereo not given) | -2 | 2 | 7 | -1 | 5 | . | .
Cc1cc(NC(=O)CSc2nc3c(C)ccc(C)c3cc2C#N)no1 | 3 | 1 | -2 | -10 | 0 | . | .
C/C(=N/NC(=O)c1cnccn1)c1cccs1 | 4 | 3 | 10 | 10 | 4 | . | .
Cc1ccc(O)c(CNc2cccc3cccnc23)c1 | -11 | 14 | 93* | 8 | -105 | 38 | 4
C#CCOCCOCCOCCNc1nc(N2CCN(C(=O)[C@H](CCCCN)n3cc([C@@H](N)CO)nn3)CC2)nc(N2CCN(C(=O)[C@H](Cc3ccc(O)cc3)n3cc([C@@H](N)CC(C)C)nn3)CC2)n1 | -14 | 5 | 2 | -18 | 39 | . | .
CC(=O)NC(c1cccs1)c1cc([N+](=O)[O-])c2cccnc2c1O (stereo not given) | -6 | 25 | . | -1 | . | . | .
Cc1ccc(O)c(NC(=O)CSc2n[nH]c(-c3ccccc3)n2)c1 | 11 | 2 | 9 | 8 | -5 | . | .
Clc1ccc2nc(CN3CCCCC3)cn2c1 | 8 | -3 | -31 | -1 | 6 | . | .
CCOC(=O)CNc1ccc2c(c1)OCO2 | -12 | 15 | 40* | -5 | -34 | 19 | 18
COc1cc2c(cc1OC)C1=C(C#N)CCC(=O)N1CC2 | 5 | 2 | 50* | 5 | -4 | 6 | 5

High-throughput results (PubChem)
